Screening results: PubChem, several laboratories
HNF4A DNA FP = change in binding of human HNF4 alpha to DNA. P41235. activity change, % at 10 µM. 360,000 tested, 0.3% active. HNF4a-FITC DNA binding, fluorescence polarization, 1 h; in the data active = activity change above about 30%, passing the limit was not always enough
IDE cell activ = activators of human insulin-degrading enzyme in cells; 340,000 tested, 0.073% active; activation, % at 5.96 µM; HEK cells, FAbeta-B cleavage, fluorescence polarization; 0% vehicle, 100% cell-free pure enzyme wells;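 active = activation above the mean of all tested compounds plus 3 SD, set per screening campaign, cut at about 17% in these data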
Rpn11 inh = blocks the human proteasome subunit Rpn11; O00487; human 26S proteasome, Ub4-pepOG fluorescence polarization; 20S core pre-blocked with epoxomicin; calls only at 20 µM; 360,000 tested, 0.59% active; AID 588493;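 active = inhibition at 20 µM, scaled to each plate's controls, above about 33%, limit read from the data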
Target sequence (O00487 whole entry, looked up): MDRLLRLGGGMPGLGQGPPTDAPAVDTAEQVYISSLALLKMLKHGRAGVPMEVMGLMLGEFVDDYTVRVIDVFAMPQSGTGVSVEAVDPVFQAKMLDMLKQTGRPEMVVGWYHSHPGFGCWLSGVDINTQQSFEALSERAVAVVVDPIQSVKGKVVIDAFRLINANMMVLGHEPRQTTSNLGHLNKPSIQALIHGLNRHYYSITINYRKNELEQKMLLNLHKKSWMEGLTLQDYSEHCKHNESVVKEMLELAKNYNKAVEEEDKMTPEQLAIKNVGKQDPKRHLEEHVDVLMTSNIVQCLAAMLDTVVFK
TPT1 inhibitor = blocks Candida albicans tRNA 2'-phosphotransferase | recombinant caTPT1, FP RNA substrate dephosphorylation | inhibition, % at 5 µM | 300,000 tested, 0.81% active | AID 1962;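 active = inhibition above the mean of all tested compounds plus 3 SD, set per screening campaign, cut at about 24% in these data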;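 note: plate controls were DMSO alone for no effect and ferristatin control at 100 nM for full effect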
IDE cell inh = inhibitors of human insulin-degrading enzyme in cells; P14735; HEK cells, FAbetaB cleavage, fluorescence polarization; inhibition, % at 5.59 µM; 320,000 tested, 0.41% active; AID 434962;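 active = percent inhibition above the average of all tested compounds plus 3 SD, set per screening campaign, cut at about 16% in these data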;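 note: IDE supplied by intact live HEK cells; FP after avidin binding of uncleaved biotin substrate so inhibition keeps polarization high; 0% = DMSO wells and 100% = 60 µM reference IDE inhibitor Ii1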
CSN inh = CSN deneddylation inhibition; Q92905; inhibition, % at 12.5 µM; AID 651999; Purified CSN, SCF-Nedd8-OG deneddylation, fluorescence polarization; 360,000 tested, 0.38% active;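 active = pattern-corrected inhibition above about 35%, with an unprinted fluorescence ratio check between 0.5 and 1.5, limit read from the data, passing the limit was not always enough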;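 note: 0% = enzyme with substrate and 100% = substrate without enzyme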
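Assay system: HEK293T-derived human Csn5 enzyme; quantity: 0.24 nM enzyme; medium: Tris/NaCl/DTT buffer, pH 7.5; also added: substrate SCFSkp2-Nedd8OG, 10 nM; doses: 12.5 µM compound; schedule: 90 min reaction at room temperature; signal: FP; read-out: % inhibition of substrate cleavage by Csn5; benchmarks: substrate-only high control, full reaction low control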
caTPT1 confirm = TPT1 (C. albicans) inhibition, confirmation. shares compounds with TPT1 inhibitor. recombinant caTPT1, fluorescence polarization, RNase T1 coupled. AID 2149. inhibition, % at 5 µM. 2,400 tested, 74% active;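 active = inhibition above the primary screen limit, the mean inhibition of all tested compounds plus 3 SD, cut at about 25% in these data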
RNase T1 inh = blocks Aspergillus oryzae RNase T1, a TPT1 counter-screen | shares compounds with TPT1 inhibitor | RNase T1 cleavage, fluorescence polarization, 1536-well | inhibition, % at 5 µM | 2,400 tested, 83% active;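 active = inhibition above the solvent-only control well mean plus 3 SD, limit set per screening run, cut at about 23% in these data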;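 note: plate controls were DMSO wells with enzyme for no effect and wells without RNase T1 for full effect; inhibitors block cleavage so intact labeled substrate keeps polarization high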
Target sequence (P00651 whole entry, looked up): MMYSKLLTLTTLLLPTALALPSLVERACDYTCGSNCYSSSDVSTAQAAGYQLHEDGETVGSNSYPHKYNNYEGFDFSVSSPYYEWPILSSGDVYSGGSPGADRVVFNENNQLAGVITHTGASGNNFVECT
* hit, by the source's call. The list is not random: actives were taken first. Their share in the collection is about 1.7%.

For CCOc1ccc(-n2ccnc2SCC(=O)Nc2cc(C)on2)cc1 the results were HNF4A DNA FP 2.9, IDE cell activ 3.1, Rpn11 inh inactive, TPT1 inhibitor 118.8*, IDE cell inh 5.6, CSN inh 8.2, caTPT1 confirm 7.1 and RNase T1 inh 10.4.
`Cn1c(NCCO)nc2c1c(=O)n(Cc1cccc(Cl)c1)c(=O)n2C` gave HNF4A DNA FP 1.5, IDE cell activ 1.1, Rpn11 inh inactive, TPT1 inhibitor -2.1, IDE cell inh 2.8 and CSN inh -2.3.
Screening COc1ccc2c(c1)C1=NN(/C(C)=C/C(C)=O)C(c3ccc(F)cc3)C1CC2 (configuration not stated) returned HNF4A DNA FP 9.8, IDE cell activ 4.0, Rpn11 inh inactive, TPT1 inhibitor 4.0, IDE cell inh 1.9 and CSN inh 2.7.
COCCN(C(=S)Nc1cccc(C)c1)C(C)c1cccs1 (configuration not stated) was read as HNF4A DNA FP 0.5, IDE cell activ 1.0, Rpn11 inh inactive, TPT1 inhibitor -1.0, IDE cell inh 1.5 and CSN inh -5.5.
Screening Cc1ccc2nc(SCC(=O)Nc3ccc4sc(C)nc4c3)c(C#N)cc2c1 returned HNF4A DNA FP 3.0, IDE cell activ 2.2, Rpn11 inh inactive, TPT1 inhibitor 24.9*, IDE cell inh -4.9, CSN inh 0.5, caTPT1 confirm 6.5 and RNase T1 inh 10.5.
Nc1c(C(=O)c2ccccc2)sc2snc(SCC(=O)c3ccccc3)c12 was read as HNF4A DNA FP 15.7, IDE cell activ -17.5, Rpn11 inh inactive, TPT1 inhibitor 101.6*, IDE cell inh 10.5, CSN inh 3.9, caTPT1 confirm 71.1* and RNase T1 inh 77.3*.
c1ccc(C2=NN(c3ccccc3)CC2)cc1 was read as HNF4A DNA FP -0.5, IDE cell activ 5.7, Rpn11 inh inactive, TPT1 inhibitor 2.1, IDE cell inh -1.6 and CSN inh 6.5.
For CC(C)c1ccc(/C=C2\Oc3c(ccc(O)c3CN3CCN(C)CC3)C2=O)cc1 the results were HNF4A DNA FP 4.8, IDE cell activ 0.1, Rpn11 inh inactive, TPT1 inhibitor 36.8*, IDE cell inh 7.2, CSN inh 7.3, caTPT1 confirm 40.0* and RNase T1 inh 51.0*.
Cc1ccc(-n2nnnc2-c2ccccc2)cc1 was read as HNF4A DNA FP 3.2, IDE cell activ -1.3, Rpn11 inh inactive, TPT1 inhibitor 3.7, IDE cell inh -2.7 and CSN inh -8.5.
NCCSc1c(-c2ccc(Cl)cc2)[nH]c2ccccc12 was read as HNF4A DNA FP 2.6, IDE cell activ 1.9, Rpn11 inh inactive, TPT1 inhibitor -5.3, IDE cell inh 2.1 and CSN inh -3.0.
For O=[N+]([O-])c1ccc(Nc2ccccc2)c2nonc12 the results were HNF4A DNA FP 22.9, IDE cell activ -3.2, Rpn11 inh inactive, TPT1 inhibitor 24.7*, IDE cell inh -2.2, CSN inh 15.1, caTPT1 confirm 35.0* and RNase T1 inh 50.4*.
`CS(=O)(=O)N(CC(=O)N1CCOCC1)c1cccc(Cl)c1` gave HNF4A DNA FP 5.0, Rpn11 inh inactive and CSN inh 90.1*.
O=C(CN1C(=O)c2ccccc2S1(=O)=O)NCCc1ccccc1 was read as HNF4A DNA FP 1.6, IDE cell activ 6.0, Rpn11 inh inactive, TPT1 inhibitor -4.2, IDE cell inh 3.5 and CSN inh 5.4.
Cc1ccc(OCC(=O)Nc2ccc(S(=O)(=O)Nc3ccccn3)cc2)c(C)c1 was read as HNF4A DNA FP -2.6, IDE cell activ 0.4, Rpn11 inh inactive, TPT1 inhibitor 35.7*, IDE cell inh 2.9, CSN inh -3.9, caTPT1 confirm 3.2 and RNase T1 inh 6.1.
Screening CC(C)OCCCn1c(-c2ccco2)nc2nc3ccccc3nc21 returned HNF4A DNA FP 16.4, IDE cell activ -9.1, Rpn11 inh inactive, TPT1 inhibitor 25.8*, IDE cell inh 6.6, CSN inh 25.5, caTPT1 confirm 13.3 and RNase T1 inh 24.1*.
CCCNC(=O)Cn1c(=O)/c(=C\c2ccc(-c3cccc([N+](=O)[O-])c3)o2)s/c1=C\C(=O)C(C)(C)C was read as HNF4A DNA FP -53.9, IDE cell activ 4.2, Rpn11 inh inactive, TPT1 inhibitor 50.3*, IDE cell inh -2.4, CSN inh 12.0, caTPT1 confirm -88.1 and RNase T1 inh -57.7.
`COCCN(C(=O)COC(=O)c1ccc2[nH]c(C)c(C)c2c1)c1c(N)n(Cc2ccccc2)c(=O)[nH]c1=O` gave HNF4A DNA FP 11.0, IDE cell activ 3.4, Rpn11 inh inactive, TPT1 inhibitor 27.9*, IDE cell inh -6.0, CSN inh 3.5, caTPT1 confirm 59.9* and RNase T1 inh 70.9*.
`COC(=O)CCC(=O)Nc1ccc2oc3c(c2c1)CCCC3` gave HNF4A DNA FP 0.6, IDE cell activ -3.8, Rpn11 inh inactive, TPT1 inhibitor 0.4, IDE cell inh -11.4 and CSN inh -3.4.
For COc1ccc(-n2sc3ccccc3c2=O)cc1 the results were HNF4A DNA FP -2.6, Rpn11 inh inactive and CSN inh -4.1.
O=C(COc1ccc2ccccc2c1)Nc1nccs1 was read as HNF4A DNA FP 4.8, IDE cell activ 3.9, Rpn11 inh inactive, TPT1 inhibitor 28.2*, IDE cell inh 0.4, CSN inh -1.5, caTPT1 confirm 4.3 and RNase T1 inh 9.6.
For CCC1CCCCN1S(=O)(=O)c1ccccc1 (configuration not stated) the results were HNF4A DNA FP 2.8, IDE cell activ 3.9, Rpn11 inh inactive, TPT1 inhibitor 4.1, IDE cell inh 3.5 and CSN inh 0.7.
For N#C/C(C(N)=O)=C1/SC(Cc2ccc(F)cc2)C(=O)N1c1ccccc1 (configuration not stated) the results were HNF4A DNA FP 2.5, IDE cell activ -3.6, Rpn11 inh inactive, TPT1 inhibitor 27.7*, IDE cell inh 8.7, CSN inh 0.4, caTPT1 confirm 4.0 and RNase T1 inh 5.0.
